Activity calls are given as the source filed them.
Legend:
[1] = target: D(2) dopamine receptor (Homo sapiens) (UniProt P14416); test: Displacement of [3H]methylspiperone from human recombinant Dopamine D2S receptor expressed in HEK293 cells at 10^-5 M; format: cell-based
Outline: (§1)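 Radioligand displacement screen with the test agent at a single 10^-5 M concentration; receptor source and radioligand per target as tabulated (recombinant human cell lines or rat cerebral cortex/urinary bladder).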

[2] = system: U-937; test: Displacement of [125I]TNF-alpha from TNF-alpha receptor in human U937 cells at 10^-5 M; format: cell-based
Outline: (§2)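 Radioligand binding screen run at a single test concentration of 10^-5 M. Each target used its stated receptor source (human recombinant CHO or HEK-293 cells, endogenous cell lines, or rat tissue membranes) with the listed radioligand.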

[3] = system: Rattus norvegicus; test: Anticonvulsant activity in pilocarpine-induced status epilepticus Sprague-Dawley rat model at 30 mg/kg, ip after 1 hr during post stage 3 seizure; format: functional, organism-based
Outline: (§3)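 Rats given pilocarpine 50 mg/kg ip and observed to first convulsive seizure (Racine stage 3–5, time zero); test drug then given ip in 0.5% methylcellulose. Efficacy = halting further stage 3–5 convulsive seizures; scored protected/tested, time after first stage 3 seizure.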

[4] = system: Rattus norvegicus; test: Anticonvulsant activity in pilocarpine-induced status epilepticus Sprague-Dawley rat model at 30 mg/kg, ip after 2 hrs during post stage 3 seizure; format: functional, organism-based; outline: as §3
[5] = system: Mus musculus; test: Anticonvulsant activity in mouse assessed as protection against maximal electric shock-induced seizures at 30 mg/kg, ip measured after 0.5 hrs; format: functional, organism-based
Outline: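 Mice dosed ip with suspension in 0.5% methylcellulose; maximal electroshock applied at the listed time after dosing. Protection = abolition of hindlimb tonic extension component of seizure; reported as animals protected/animals tested.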

[6] = system: Mus musculus; test: Anticonvulsant activity in mouse assessed as protection against subcutaneous pentylenetetrazol-induced seizures at 30 mg/kg, ip measured after 0.5 hrs; format: functional, organism-based
Outline: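 Mice dosed ip as 0.5% methylcellulose suspension; pentylenetetrazole 85 mg/kg in 0.9% NaCl injected subcutaneously into posterior midline, animals watched at least 30 min. Protection = no threshold seizure (single clonic spasm episode lasting ≥5 s); scored protected/tested.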

[7] = target: Adenosine receptor A3 (Homo sapiens) (UniProt P0DMS8); test: Displacement of [125I]ABMECA from human recombinant adenosine A3 receptor expressed in HEK293 cells at 10^-5 M; format: cell-based; outline: as §2
Sequence of Adenosine receptor A3 (Homo sapiens) (P0DMS8 whole entry): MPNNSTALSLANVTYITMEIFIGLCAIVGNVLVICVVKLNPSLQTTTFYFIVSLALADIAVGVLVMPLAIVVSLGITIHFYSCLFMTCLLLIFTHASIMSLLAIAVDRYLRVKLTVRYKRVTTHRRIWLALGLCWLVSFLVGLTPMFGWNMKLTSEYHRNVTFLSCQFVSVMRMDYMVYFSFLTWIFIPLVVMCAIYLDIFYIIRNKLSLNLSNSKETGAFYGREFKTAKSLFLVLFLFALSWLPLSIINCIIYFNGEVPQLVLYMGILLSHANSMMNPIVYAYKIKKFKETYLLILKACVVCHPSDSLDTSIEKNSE

[8] = target: Beta-2 adrenergic receptor (Homo sapiens) (UniProt P07550); test: Displacement of [3H](-)CGP12177 from human recombinant Beta-2 adrenergic receptor expressed in CHO cells at 10^-5 M; format: cell-based; outline: as §2
[9] = species on record: Rattus norvegicus; test: Displacement of [125I][Tyr4]bombesin from rat cerebral cortex Bombesin receptor at 10^-5 M; format: tissue-based; outline: as §2
[10] = target: B2 bradykinin receptor (Homo sapiens) (UniProt P30411); test: Displacement of [3H]bradykinin from human recombinant B2 bradykinin receptor at 10^-5 M; outline: as §1
[11] = target: Endothelin-1 receptor (Homo sapiens) (UniProt P25101); test: Displacement of [125I]Endothelin-1 from human recombinant Endothelin-1 receptor expressed in CHO cells at 10^-5 M; format: cell-based; outline: as §2
Sequence of Endothelin-1 receptor (Homo sapiens) (P25101 whole entry): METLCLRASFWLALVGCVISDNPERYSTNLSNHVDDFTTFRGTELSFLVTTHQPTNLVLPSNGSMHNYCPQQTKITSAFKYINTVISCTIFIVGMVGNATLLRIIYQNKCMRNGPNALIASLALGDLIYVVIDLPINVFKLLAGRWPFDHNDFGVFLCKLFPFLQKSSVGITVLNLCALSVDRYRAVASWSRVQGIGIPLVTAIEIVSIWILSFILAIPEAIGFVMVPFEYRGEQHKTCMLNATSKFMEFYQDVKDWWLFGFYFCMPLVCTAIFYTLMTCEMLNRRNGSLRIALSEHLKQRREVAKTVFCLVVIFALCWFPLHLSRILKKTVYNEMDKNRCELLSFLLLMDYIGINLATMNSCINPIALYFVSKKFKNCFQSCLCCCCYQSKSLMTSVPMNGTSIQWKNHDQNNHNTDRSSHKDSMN

[12] = target: Histamine H1 receptor (Homo sapiens) (UniProt P35367); test: Displacement of [3H]pyrilamine from human recombinant histamine H1 receptor expressed in HEK293 cells at 10^-5 M; format: cell-based; outline: as §1
Sequence of Histamine H1 receptor (Homo sapiens) (P35367 whole entry): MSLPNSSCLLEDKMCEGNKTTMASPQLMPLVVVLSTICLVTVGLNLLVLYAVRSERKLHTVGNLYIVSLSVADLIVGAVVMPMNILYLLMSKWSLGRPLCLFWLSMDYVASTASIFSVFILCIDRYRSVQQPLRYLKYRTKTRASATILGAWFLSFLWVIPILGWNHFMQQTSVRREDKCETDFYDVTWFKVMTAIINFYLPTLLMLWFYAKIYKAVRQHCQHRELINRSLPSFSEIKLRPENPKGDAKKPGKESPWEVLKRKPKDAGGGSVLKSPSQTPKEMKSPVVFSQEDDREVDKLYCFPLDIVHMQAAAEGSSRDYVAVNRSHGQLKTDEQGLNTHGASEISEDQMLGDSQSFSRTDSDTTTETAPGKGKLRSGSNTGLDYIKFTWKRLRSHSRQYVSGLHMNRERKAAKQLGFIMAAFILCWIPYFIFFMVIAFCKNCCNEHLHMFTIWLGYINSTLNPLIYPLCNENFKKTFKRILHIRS

[13] = target: Histamine H2 receptor (Homo sapiens) (UniProt P25021); test: Displacement of [125I]APT from human recombinant histamine H2 receptor expressed in CHO cells at 10^-5 M; format: cell-based; outline: as §2
Sequence of Histamine H2 receptor (Homo sapiens) (P25021 whole entry): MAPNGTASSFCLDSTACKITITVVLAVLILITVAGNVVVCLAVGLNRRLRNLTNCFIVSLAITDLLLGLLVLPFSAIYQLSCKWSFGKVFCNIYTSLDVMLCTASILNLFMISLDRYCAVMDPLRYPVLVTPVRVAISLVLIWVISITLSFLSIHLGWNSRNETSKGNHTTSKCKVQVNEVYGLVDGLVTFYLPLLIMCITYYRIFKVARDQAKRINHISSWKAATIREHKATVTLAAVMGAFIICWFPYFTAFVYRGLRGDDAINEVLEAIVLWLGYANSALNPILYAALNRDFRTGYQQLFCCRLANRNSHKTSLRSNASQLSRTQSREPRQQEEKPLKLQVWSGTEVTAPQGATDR

[14] = target: Melanocortin receptor 4 (Homo sapiens) (UniProt P32245); test: Displacement of [125I]NDP-alpha-MSH from human recombinant MC4 receptor expressed in CHO cells at 10^-5 M; format: cell-based; outline: as §2
Sequence of Melanocortin receptor 4 (Homo sapiens) (P32245 whole entry): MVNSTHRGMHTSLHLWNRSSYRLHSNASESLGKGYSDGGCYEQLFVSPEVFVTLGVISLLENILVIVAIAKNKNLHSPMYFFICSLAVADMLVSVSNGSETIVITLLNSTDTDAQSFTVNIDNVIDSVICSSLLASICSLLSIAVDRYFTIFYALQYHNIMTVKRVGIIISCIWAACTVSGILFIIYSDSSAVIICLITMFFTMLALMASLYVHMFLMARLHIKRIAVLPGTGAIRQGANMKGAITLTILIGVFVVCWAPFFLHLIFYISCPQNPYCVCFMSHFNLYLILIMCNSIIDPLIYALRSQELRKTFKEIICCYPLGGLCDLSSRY

[15] = target: Muscarinic acetylcholine receptor M3 (Homo sapiens) (UniProt P20309); test: Displacement of [3H]4-DAMP from human recombinant muscarinic M3 receptor expressed in CHO cells at 10^-5 M; format: cell-based; outline: as §2
Sequence of Muscarinic acetylcholine receptor M3 (Homo sapiens) (P20309 whole entry, looked up): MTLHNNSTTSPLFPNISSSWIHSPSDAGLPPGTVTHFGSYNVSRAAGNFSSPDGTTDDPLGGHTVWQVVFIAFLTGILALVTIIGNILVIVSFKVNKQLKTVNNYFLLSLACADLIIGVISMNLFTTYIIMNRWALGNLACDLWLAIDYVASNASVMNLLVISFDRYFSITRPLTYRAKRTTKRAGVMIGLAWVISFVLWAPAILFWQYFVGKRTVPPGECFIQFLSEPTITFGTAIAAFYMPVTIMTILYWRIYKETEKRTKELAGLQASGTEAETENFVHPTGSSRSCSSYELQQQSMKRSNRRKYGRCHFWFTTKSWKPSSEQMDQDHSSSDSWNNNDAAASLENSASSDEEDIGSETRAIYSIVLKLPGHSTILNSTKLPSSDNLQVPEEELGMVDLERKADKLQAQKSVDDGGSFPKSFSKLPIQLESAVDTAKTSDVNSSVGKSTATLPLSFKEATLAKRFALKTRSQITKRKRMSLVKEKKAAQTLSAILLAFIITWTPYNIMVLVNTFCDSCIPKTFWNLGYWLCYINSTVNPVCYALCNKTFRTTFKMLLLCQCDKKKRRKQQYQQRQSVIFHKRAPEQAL

[16] = target: Muscarinic acetylcholine receptor M4 (Homo sapiens) (UniProt P08173); test: Displacement of [3H]4-DAMP from human recombinant muscarinic M4 receptor expressed in CHO cells at 10^-5 M; format: cell-based; outline: as §2
Sequence of Muscarinic acetylcholine receptor M4 (Homo sapiens) (P08173 whole entry): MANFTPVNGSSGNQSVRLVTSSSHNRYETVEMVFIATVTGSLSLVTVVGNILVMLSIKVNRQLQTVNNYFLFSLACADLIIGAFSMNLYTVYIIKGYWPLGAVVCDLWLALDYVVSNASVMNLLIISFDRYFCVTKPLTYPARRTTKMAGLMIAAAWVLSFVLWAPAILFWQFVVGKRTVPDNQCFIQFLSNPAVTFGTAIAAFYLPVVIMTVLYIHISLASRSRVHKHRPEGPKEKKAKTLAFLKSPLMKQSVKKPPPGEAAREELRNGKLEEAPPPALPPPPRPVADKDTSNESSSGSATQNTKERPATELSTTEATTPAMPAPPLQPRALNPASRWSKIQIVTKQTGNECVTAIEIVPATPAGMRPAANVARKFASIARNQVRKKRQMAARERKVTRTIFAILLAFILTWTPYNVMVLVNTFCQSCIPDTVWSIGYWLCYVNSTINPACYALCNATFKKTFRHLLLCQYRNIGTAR

[17] = target: Substance-K receptor (Homo sapiens) (UniProt P21452); test: Displacement of [125I]NKA from human recombinant NK2 receptor expressed in CHO cells at 10^-5 M; format: cell-based; outline: as §2
[18] = target: Neuromedin-K receptor (Homo sapiens) (UniProt P29371); test: Displacement of [3H]SR142801 from human recombinant NK3 receptor expressed in CHO cells at 10^-5 M; format: cell-based; outline: as §1
Sequence of Neuromedin-K receptor (Homo sapiens) (P29371 whole entry): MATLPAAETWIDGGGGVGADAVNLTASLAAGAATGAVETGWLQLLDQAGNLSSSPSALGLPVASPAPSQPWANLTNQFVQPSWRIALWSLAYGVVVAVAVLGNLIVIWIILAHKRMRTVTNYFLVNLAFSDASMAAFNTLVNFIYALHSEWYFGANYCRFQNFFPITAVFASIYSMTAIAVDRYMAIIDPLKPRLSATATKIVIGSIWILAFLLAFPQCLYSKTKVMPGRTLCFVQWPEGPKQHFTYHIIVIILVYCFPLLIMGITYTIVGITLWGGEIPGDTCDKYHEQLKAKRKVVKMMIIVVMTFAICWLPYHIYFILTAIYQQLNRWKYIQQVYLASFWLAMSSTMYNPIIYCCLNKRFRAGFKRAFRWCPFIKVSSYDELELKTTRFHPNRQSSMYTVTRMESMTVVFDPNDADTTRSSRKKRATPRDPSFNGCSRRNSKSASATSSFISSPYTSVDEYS

[19] = target: Kappa-type opioid receptor (Rattus norvegicus) (UniProt P34975); test: Displacement of [3H]U 69593 from rat recombinant kappa-type opioid receptor expressed in CHO cells at 10^-5 M; format: cell-based; outline: as §1
[20] = target: Prostaglandin E2 receptor EP2 subtype (Homo sapiens) (UniProt P43116); test: Displacement of [3H]PGE2 from human recombinant prostanoid EP2 receptor expressed in HEK293 cells at 10^-5 M; format: cell-based; outline: as §2
[21] = target: Prostaglandin E2 receptor EP4 subtype (Homo sapiens) (UniProt P35408); test: Displacement of [3H]PGE2 from human recombinant prostanoid EP4 receptor expressed in HEK293 cells at 10^-5 M; format: cell-based; outline: as §2
[22] = species on record: Rattus norvegicus; test: Displacement of [35S]dATPalpha S from rat cerebral cortex P2Y receptor at 10^-5 M; format: tissue-based; outline: as §2
[23] = target: 5-hydroxytryptamine receptor 1B (Rattus norvegicus) (UniProt P28564); test: Displacement of [125I]CYP from rat cerebral cortex 5-HT1B receptor at 10^-5 M in the presence of isoproternol; format: tissue-based; outline: as §2
[24] = target: 5-hydroxytryptamine receptor 2C (Homo sapiens) (UniProt P28335); test: Displacement of [3H][…] from human recombinant 5-HT2C receptor expressed in HEK293 cells at 10^-5 M; format: cell-based; outline: as §1
[25] = target: 5-hydroxytryptamine receptor 3A (Homo sapiens) (UniProt P46098); test: Displacement of [3H]BRL43694 from human recombinant 5-HT3 receptor expressed in CHO cells at 10^-5 M; format: cell-based; outline: as §2
Sequence of 5-hydroxytryptamine receptor 3A (Homo sapiens) (P46098 whole entry): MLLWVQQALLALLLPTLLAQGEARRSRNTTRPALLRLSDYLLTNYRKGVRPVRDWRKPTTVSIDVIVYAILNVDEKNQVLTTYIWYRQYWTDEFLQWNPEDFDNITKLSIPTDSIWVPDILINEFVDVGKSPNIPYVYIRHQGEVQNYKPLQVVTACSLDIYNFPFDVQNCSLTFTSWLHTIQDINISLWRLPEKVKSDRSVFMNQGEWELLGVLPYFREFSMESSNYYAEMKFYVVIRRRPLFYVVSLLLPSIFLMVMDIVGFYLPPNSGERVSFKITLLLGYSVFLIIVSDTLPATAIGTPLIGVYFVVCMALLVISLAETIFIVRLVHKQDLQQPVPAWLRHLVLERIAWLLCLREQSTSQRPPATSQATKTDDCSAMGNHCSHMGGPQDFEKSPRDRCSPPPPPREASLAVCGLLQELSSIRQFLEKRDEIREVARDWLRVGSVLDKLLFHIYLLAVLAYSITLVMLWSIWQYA

[26] = target: 5-hydroxytryptamine receptor 5A (Homo sapiens) (UniProt P47898); test: Displacement of [3H]LSD from human recombinant 5-HT5A receptor expressed in HEK293 cells at 10^-5 M; format: cell-based; outline: as §2
[27] = target: 5-hydroxytryptamine receptor 6 (Homo sapiens) (UniProt P50406); test: Displacement of [3H]LSD from human recombinant 5-HT6 receptor expressed in CHO cells at 10^-5 M; format: cell-based; outline: as §2
[28] = target: Somatostatin receptor (Mus musculus) (UniProt P30935+O08858+P30875+P30873+P49660); test: Displacement of [125I]Tyr11-somatostatin-14 from somatostatin receptor in mouse AtT20 cells at 10^-5 M; format: cell-based; outline: as §2
[29] = target: Glucocorticoid receptor (Homo sapiens) (UniProt P04150); test: Displacement of [3H]dexamethasone from glucocorticoid receptor in human IM9 cells at 10^-5 M; format: cell-based; conditions: IM-9; outline: as §1
Sequence of Glucocorticoid receptor (Homo sapiens) (P04150 whole entry): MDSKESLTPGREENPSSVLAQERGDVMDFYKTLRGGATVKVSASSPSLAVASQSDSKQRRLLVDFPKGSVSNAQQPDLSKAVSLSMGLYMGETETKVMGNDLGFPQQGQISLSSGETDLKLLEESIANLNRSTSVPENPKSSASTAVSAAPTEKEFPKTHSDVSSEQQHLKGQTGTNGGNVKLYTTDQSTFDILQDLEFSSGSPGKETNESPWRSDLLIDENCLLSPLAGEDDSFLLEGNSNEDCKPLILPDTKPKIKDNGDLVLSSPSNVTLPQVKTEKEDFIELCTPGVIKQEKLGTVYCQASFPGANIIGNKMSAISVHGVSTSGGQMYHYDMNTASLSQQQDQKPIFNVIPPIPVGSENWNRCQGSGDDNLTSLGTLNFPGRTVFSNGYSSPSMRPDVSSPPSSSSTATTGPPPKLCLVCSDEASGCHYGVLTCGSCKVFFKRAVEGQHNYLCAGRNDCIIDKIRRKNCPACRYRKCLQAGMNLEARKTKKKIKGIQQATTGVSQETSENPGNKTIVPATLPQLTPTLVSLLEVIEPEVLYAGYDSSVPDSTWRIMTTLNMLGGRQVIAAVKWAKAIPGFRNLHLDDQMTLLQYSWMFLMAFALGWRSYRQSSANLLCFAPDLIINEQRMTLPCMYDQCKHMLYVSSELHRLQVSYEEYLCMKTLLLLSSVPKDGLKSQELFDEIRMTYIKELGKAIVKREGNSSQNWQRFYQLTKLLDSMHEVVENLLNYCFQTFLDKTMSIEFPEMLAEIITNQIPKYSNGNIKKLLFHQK

[30] = species on record: Rattus norvegicus; test: Displacement of […] from rat cerebral cortex GABA-gated chloride channel at 10^-5 M; format: tissue-based; outline: as §2
[31] = target: Sodium-dependent dopamine transporter (Homo sapiens) (UniProt Q01959); test: Displacement of [3H]BTCP from human recombinant dopamine transporter expressed in CHO cells at 10^-5 M; format: cell-based; outline: as §2

SMILES | inhibition [1] [%] | inhibition [2] [%] | Activity [3] | Activity [4] | Activity [5] | Activity [6] | inhibition [7] [%] | inhibition [8] [%] | inhibition [9] [%] | inhibition [10] [%] | inhibition [11] [%] | inhibition [12] [%] | inhibition [13] [%] | inhibition [14] [%] | inhibition [15] [%] | inhibition [16] [%] | inhibition [17] [%] | inhibition [18] [%] | inhibition [19] [%] | inhibition [20] [%] | further results
Cc1cccc(C)c1OCCOCCN[C@@H](C)CO | 14.7 | 4.6 | inactive | inactive | Active | inactive | 3 | 5.7 | -5.4 | 1.6 | -4.4 | 14.1 | 17.1 | 9 | 4.4 | 15.7 | 41.2 | 15 | 54 | 11.2 | inhibition [21]: 3%; inhibition [22]: 9.4%; inhibition [23]: 16.5%; inhibition [24]: 47.4%; inhibition [25]: 12.3%; inhibition [26]: 10.7%; inhibition [27]: 15.4%; inhibition [28]: -2%; inhibition [29]: 8.3%; inhibition [30]: 4.6%; inhibition [31]: 16.2%
Cc1cccc(C)c1OCCOCCN[C@H](C)CO | 12 | 5.1 | inactive | inactive | Active | inactive | -1.8 | 2 | -1.4 | -3.9 | -3.4 | 22.7 | 0.6 | 5.3 | 8.5 | 11.2 | 2.2 | 8 | 29.3 | 3.4 | inhibition [21]: 14.9%; inhibition [22]: 9.4%; inhibition [23]: -1.8%; inhibition [24]: 34.7%; inhibition [25]: 29.4%; inhibition [26]: 4.2%; inhibition [27]: 6.7%; inhibition [28]: -5.5%; inhibition [29]: 31.3%; inhibition [30]: -7.6%; inhibition [31]: 24.5%
